Source: ChEMBL document CHEMBL1629563, “Pharmacokinetic and safety evaluation of BILR 355, a second-generation nonnucleoside reverse transcriptase inhibitor, in healthy volunteers” (Antimicrob Agents Chemother, 2008)

Tests used:
Homo sapiens [1] = assay: Toxicity in healthy human assessed as occurrence of palpitations at 5 mg, po administered as single dose relative to control; type: organism-based; conditions: in vivo
[2] = AUC (0 to infinity) in healthy human at 37.5 mg, po administered as single dose coadministered with 100 mg of ritonavir; type: ADME, organism-based; set-up: dose 37.5 mg, route oral, time infinity; conditions: plasma
Outline: (§1)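 Healthy male volunteers, fasted. Ritonavir 100 mg given 10 h before and again together with single oral BILR 355 in PEG solution. EDTA plasma sampled predose to 144 h. LC-MS/MS assay after protein precipitation. Noncompartmental analysis, AUC by linear up/log down trapezoidal rule; Vss = CL/F·(MRTp.o. − 1/Ka).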

[3] = AUC (0 to infinity) in healthy human at 25 mg, po administered as single dose coadministered with 100 mg of ritonavir; type: ADME, organism-based; set-up: dose 25 mg, route oral, time infinity; conditions: plasma; outline: as §1
[4] = Half life in healthy human at 5 mg, po administered as single dose; type: ADME, organism-based; conditions: in vivo
Homo sapiens [5] = assay: Toxicity in healthy human assessed as occurrence of maculopapular rash at 25 mg, po administered as single dose coadministered with 100 mg of ritonavir; type: organism-based; conditions: in vivo
[6] = Apparent volume of distribution at steady state in healthy human at 75 mg, po administered as single dose coadministered with 100 mg of ritonavir; type: ADME, organism-based; conditions: in vivo, read-out: Vss/F
Outline: (§2)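 Healthy male volunteers, fasted overnight, got one oral dose of BILR 355 in PEG solution with 200 ml water. Ritonavir 100 mg was given 10 h before and again with the dose. Plasma was sampled (EDTA) from predose to 144 h and assayed by validated LC-MS/MS. Cmax and Vz/F came from noncompartmental analysis. Vss/F = CL/F·(MRTp.o. − 1/Ka), with Ka from compartmental modelling.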

Homo sapiens [7] = assay: Toxicity in healthy human assessed as occurrence of maculopapular rash at 75 mg, po administered as single dose relative to control; type: organism-based; conditions: in vivo
Homo sapiens [8] = assay: Toxicity in healthy human assessed as occurrence of maculopapular rash at 75 mg, po administered as single dose coadministered with 100 mg of ritonavir; type: organism-based; conditions: in vivo
Homo sapiens [9] = assay: Toxicity in healthy human assessed as occurrence of fatigue at 5 mg, po administered as single dose coadministered with 100 mg of ritonavir; type: organism-based; conditions: in vivo
[10] = Tmax in high fat fed healthy human at 50 mg, po administered as single dose coadministered with 100 mg of ritonavir; type: ADME, organism-based; conditions: in vivo
[11] = Cmax in healthy human at 25 mg, po administered as single dose coadministered with 100 mg of ritonavir by high-pressure liquid chromatography-tandem mass spectrometry/mass spectrometry method; type: ADME, organism-based; set-up: dose 25 mg, route oral; conditions: in vivo; outline: as §2
Homo sapiens [12] = assay: Toxicity in healthy human assessed as occurrence of headache at 75 mg, po administered as single dose relative to control; type: organism-based; conditions: in vivo
Homo sapiens [13] = assay: Toxicity in healthy human assessed as occurrence of neurological eyelid disorder at 1 mg, po administered as single dose relative to control; type: organism-based; conditions: in vivo
[14] = AUC (0 to infinity) in healthy human at 25 mg, po administered as single dose; type: ADME, organism-based; set-up: dose 25 mg, route oral, time infinity; conditions: plasma
Outline: (§3)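 Healthy male volunteers, six active plus two placebo per dose group, single oral dose in PEG solution with 200 ml water after overnight fast; breakfast 60 to 90 min post-dose. EDTA plasma sampled predose to 144 h. Assayed by validated LC-MS/MS after protein precipitation. Noncompartmental analysis, AUC by linear up/log down trapezoidal rule; Vss = CL/F·(MRTp.o. − 1/Ka).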

Homo sapiens [15] = assay: Toxicity in healthy human assessed as occurrence of abdominal pain at 1 mg, po administered as single dose relative to control; type: organism-based, Abdomen; conditions: in vivo
[16] = Apparent oral clearance in healthy human at 12.5 mg, po administered as single dose; type: ADME, organism-based; conditions: in vivo; outline: as §3
[17] = Cmax in high fat fed healthy human at 50 mg, po administered as single dose coadministered with 100 mg of ritonavir by high-pressure liquid chromatography-tandem mass spectrometry/mass spectrometry method; type: ADME, organism-based; set-up: dose 50 mg, route oral; conditions: in vivo
Outline: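 Fed cohort: healthy males ate an FDA-recipe high-fat breakfast (about 150/250/500-600 cal from protein/carbohydrate/fat) 30 min before a 50 mg oral dose of BILR 355 in PEG solution. Ritonavir 100 mg was given 10 h before and with the dose. Plasma was sampled over 144 h and assayed by LC-MS/MS. Noncompartmental analysis gave Cmax and Vz/F. Vss/F = CL/F·(MRTp.o. − 1/Ka).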

Homo sapiens [18] = assay: Toxicity in healthy human assessed as occurrence of constipation at 25 mg, po administered as single dose relative to control; type: organism-based; conditions: in vivo
[19] = AUC (0 to infinity) in healthy human at 87.5 mg, po administered as single dose coadministered with 100 mg of ritonavir; type: ADME, organism-based; set-up: dose 87.5 mg, time infinity, route oral; conditions: plasma; outline: as §1
[20] = Apparent volume of distribution in terminal phase in healthy human at 75 mg, po administered as single dose coadministered with 100 mg of ritonavir; type: ADME, organism-based; conditions: in vivo, read-out: Vz/F; outline: as §2
[21] = Apparent oral clearance in healthy human at 50 mg, po administered as single dose coadministered with 100 mg of ritonavir; type: ADME, organism-based; conditions: in vivo; outline: as §1
Homo sapiens [22] = assay: Ratio of AUC (0 to infinity) in human at 50 mg, po in presence of 100 mg of ritonavir to AUC (0 to infinity) in human at 50 mg, po; type: ADME, organism-based; conditions: in vivo
Homo sapiens [23] = assay: Toxicity in healthy human assessed as occurrence of maculopapular rash at 12.5 mg, po administered as single dose coadministered with 100 mg of ritonavir; type: organism-based; conditions: in vivo
Homo sapiens [24] = assay: Toxicity in healthy human assessed as occurrence of abdominal pain at 100 mg, po administered as single dose relative to control; type: organism-based, Abdomen; conditions: in vivo
[25] = Tmax in healthy human at 25 mg, po administered as single dose coadministered with 100 mg of ritonavir; type: ADME, organism-based; conditions: in vivo
Homo sapiens [26] = assay: Toxicity in healthy human assessed as occurrence of herpes simplex at 12.5 mg, po administered as single dose relative to control; type: organism-based; conditions: in vivo
[27] = AUC (0 to last) in healthy human at 25 mg, po administered as single dose coadministered with 100 mg of ritonavir; type: ADME, organism-based; set-up: dose 25 mg, route oral, time 0 - last; conditions: plasma; outline: as §1
Homo sapiens [28] = assay: Toxicity in healthy human assessed as occurrence of headache at 50 mg, po administered as single dose relative to control; type: organism-based; conditions: in vivo
[29] = AUC (0 to infinity) in healthy human at 75 mg, po administered as single dose coadministered with 100 mg of ritonavir; type: ADME, organism-based; set-up: dose 75 mg, route oral, time infinity; conditions: plasma; outline: as §1
[30] = Half life in healthy human at 75 mg, po administered as single dose coadministered with 100 mg of ritonavir; type: ADME, organism-based; conditions: in vivo
Homo sapiens [31] = assay: Toxicity in healthy human assessed as occurrence of diarrhea at 50 mg, po administered as single dose coadministered with 100 mg of ritonavir; type: organism-based; conditions: in vivo
Homo sapiens [32] = assay: Toxicity in healthy human assessed as occurrence of neurological eyelid disorder at 100 mg, po administered as single dose relative to control; type: organism-based; conditions: in vivo
Homo sapiens [33] = assay: Toxicity in healthy human assessed as occurrence of diarrhea at 5 mg, po administered as single dose coadministered with 100 mg of ritonavir; type: organism-based; conditions: in vivo
[34] = AUC (0 to last) in healthy human at 75 mg, po administered as single dose coadministered with 100 mg of ritonavir; type: ADME, organism-based; set-up: dose 75 mg, route oral, time 0 - last; conditions: plasma; outline: as §1
[35] = Cmax in healthy human at 87.5 mg, po administered as single dose coadministered with 100 mg of ritonavir by high-pressure liquid chromatography-tandem mass spectrometry/mass spectrometry method; type: ADME, organism-based; set-up: dose 87.5 mg, route oral; conditions: in vivo; outline: as §2

Compound: CCN1c2ncc(CCOc3cc[n+]([O-])c4ccccc34)cc2C(=O)N(C)c2cccnc21 [BILR 355]
- Activity (Homo sapiens [1]): 0%
- AUC(0-inf) [2]: 5.96 µg·h/mL
- AUC(0-inf) [3]: 4.34 µg·h/mL
- half-life [4]: 5.02 h
- Activity (Homo sapiens [5]): 16.7%
- Vd/F [6]: 105 L
- Activity (Homo sapiens [7]): 0%
- Activity (Homo sapiens [8]): 0%
- Activity (Homo sapiens [9]): 0%
- Tmax [10]: 6 h
- Cmax [11]: 0.226 µg/mL
- Activity (Homo sapiens [12]): 0%
- Activity (Homo sapiens [13]): 0%
- AUC(0-inf) [14]: 0.142 µg·h/mL
- Activity (Homo sapiens [15]): 0%
- CL/F [16]: 4100 mL/min
- Cmax [17]: 0.43 µg/mL
- Activity (Homo sapiens [18]): 16.7%
- AUC(0-inf) [19]: 11.8 µg·h/mL
- Vd/F [20]: 108 L
- CL/F [21]: 131 mL/min
- Ratio (Homo sapiens [22]): 15.5
- Activity (Homo sapiens [23]): 0%
- Activity (Homo sapiens [24]): 0%
- Tmax [25]: 1.75 h
- Activity (Homo sapiens [26]): 0%
- AUC(0-t) [27]: 4.14 µg·h/mL
- Activity (Homo sapiens [28]): 16.7%
- AUC(0-inf) [29]: 12.3 µg·h/mL
- half-life [30]: 11.9 h
- Activity (Homo sapiens [31]): 0%
- Activity (Homo sapiens [32]): 0%
- Activity (Homo sapiens [33]): 0%
- AUC(0-t) [34]: 12.1 µg·h/mL
- Cmax [35]: 0.838 µg/mL
